B1: Osa-1-4 twister ribozyme (parent)
chain: CCGCCUAACACUGCCAAUGCCGGUCCCAAGCCCGGAUAAAAGUGGAGGGGGCGG

Variants of: B1
Assay: self-cleavage, relative activity (ratio to wild type); higher = more cleavage; co-transcriptional
How it was run: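 The 48 positions downstream of the cleavage site in a DNA template for a 54-nucleotide Oryza sativa twister ribozyme carried 97 % wild-type base and 1 % of each other base. After in vitro transcription (2 h, 37 °C) with co-transcriptional self-cleavage, the RNA was reverse-transcribed with a template-switching oligonucleotide, PCR-amplified and deep-sequenced. Relative activity is the fraction cleaved, judged by reads with or without upstream sequence and normalised to wild type.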

In order of falling self-cleavage:
1. A28C A36U  1.02
2. A28C U37C  1.01
3. A28C U18G  1.01
4. A28C A38G  1.01
5. A28C C52U  1.01
6. A28C C20U  1.01
7. A28C A39U  1
8. A28C G50C  1
9. A28C A36G  1
10. A28C C21U  1
11. A28C A39G  0.99
12. A28C G50U  0.98
13. A28C U37G  0.98
14. A28C A38C  0.98
15. A28C A41U  0.98
16. A28C A38U  0.97
17. A28C U18A  0.96
18. A28C G44C  0.95
19. A28C G44A  0.95
20. A28C G54U  0.95
21. A28C C20A  0.94
22. A28C A39C  0.93
23. A28C C52G  0.93
24. A28C C11U  0.91
25. A28C C25U  0.91
26. A28C G54A  0.91
27. A28C A41C  0.91
28. A28C U12A  0.89
29. A28C C33U  0.86
30. A28C G54C  0.86
31. A28C G35U  0.85
32. A28C C31U  0.84
33. A28C A41G  0.82
34. A28C G50A  0.81
35. A28C G35A  0.81
36. A28C C9U  0.8
37. A28C G19A  0.79
38. A28C C26U  0.78
39. A28C G53A  0.78
40. A28C G44U  0.75
41. A28C U37A  0.74
42. A28C U43A  0.72
43. A28C U18C  0.72
44. A28C C11A  0.71
45. A28C G34A  0.69
46. A28C G22A  0.68
47. A28C A40G  0.68
48. A28C C52A  0.68
49. A28C C9G  0.67
50. A28C A36C  0.64
51. A28C A40U  0.55
52. A28C C21A  0.53
53. A28C G34U  0.51
54. A28G A46G  0.5
55. A28G  0.48
56. A28C C14U  0.46
57. A28G A36G  0.45
58. A28C G42A  0.43
59. A28C C9A  0.42
60. A28C G22U  0.4
61. A28C G35C  0.4
62. A28G A7G  0.38
63. A28C G34C  0.38
64. A28G A36U  0.36
65. A28C G19U  0.35
66. A28C C15A  0.35
67. A28C U12C  0.34
68. A28C U43C  0.33
69. A28C C15U  0.33
70. A28C U43G  0.32
71. A28C C15G  0.32
72. A28C C20G  0.31
73. A28G C9G  0.29
74. A28C G51U  0.28
75. A28C G51A  0.24
76. A28C G19C  0.23
77. A28G A38U  0.23
78. A28C G53U  0.23
79. A28G A41U  0.23
80. A28G C15G  0.23
81. A28G A38G  0.22
82. A28G A38C  0.21
83. A28C C11G  0.21
84. A28C G47A  0.2
85. A28C G23A  0.2
86. A28G A8G  0.19
87. A28C G47U  0.19
88. A28C U24C  0.18
89. A28G A39G  0.17
90. A28C A8G  0.17
91. A28C C14G  0.17
92. A28G A39U  0.16
93. A28G C11U  0.16
94. A28C A29G  0.16
95. A28C G49A  0.16
96. A28G C14G  0.15
97. A28C U12G  0.15
98. A28C U24A  0.14
99. A28G A40G  0.14
100. A28G A41G  0.14
101. A28G A41C  0.13
102. A28C G45A  0.13
103. A28C G49U  0.13
104. A28C C33A  0.12
105. A28C G51C  0.12
106. A28C G42C  0.12
107. A28G A39C  0.11
108. A28C C27U  0.11
109. A28G C9U  0.11
110. A28C C32U  0.11
111. A28G C14U  0.11
112. A28C G13A  0.11
113. A28C A8U  0.1
114. A28C C32G  0.1
115. A28C G48A  0.09
116. A28G A40U  0.09
117. A28G A36C  0.09
118. A28C C27A  0.09
119. A28C C26G  0.09
120. A28G C11A  0.09
121. A28C C25A  0.09
122. A28C C25G  0.09
123. A28C C21G  0.09
124. A28C C14A  0.09
125. A28C C31G  0.09
126. A28C A29U  0.09
127. A28C G48C  0.08
128. A28C G22C  0.08
129. A28C G42U  0.08
130. A28G A29G  0.08
131. A28C A40C  0.08
132. A28C G47C  0.08
133. A28C G53C  0.08
134. A28C C32A  0.08
135. A28G C15A  0.08
136. A28C G45U  0.08
137. A28C G48U  0.07
138. A28C C33G  0.07
139. A28G A7U  0.07
140. A28G A8U  0.07
141. A28C A46U  0.07
142. A28C A46G  0.07
143. A28C G49C  0.07
144. A28C G23U  0.07
145. A28G A29U  0.06
146. A28G C11G  0.06
147. A28C A46C  0.06
148. A28C U24G  0.05
149. A28C G30C  0.05
150. A28G A40C  0.05
151. A28G A8C  0.05
152. A28C C27G  0.05
153. A28C C26A  0.05
154. A28G A46U  0.05
155. A28G C14A  0.05
156. A28C A29C  0.05
157. A28C G23C  0.05
158. A28C G30U  0.04
159. A28C G30A  0.04
160. A28G A7C  0.04
161. A28G C9A  0.04
162. A28G A46C  0.04
163. A28C C31A  0.04
164. A28C G45C  0.03
165. A28C G13U  0.03
166. A28G A29C  0.02
167. A28C G13C  0.02
